This note sets out measurements from ChEMBL document CHEMBL1122685, “Identification of an acridine photoaffinity probe for trypanocidal action” (1984).

Holding throughout (type): functional
Test [1] concerns Trypanosoma brucei. As to the kind of experiment: Trypanocidal activity against Trypanosoma brucei, exposure of parasites to compound prior to injection into mice at 10 e-4 M concentration in presence of light. More on the design: unit: days. A digest of the protocol: (§1)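 DEAE-purified T. brucei EATRO 110 at 5×10^6/mL in TSG was mixed with drug at the final concentration by gentle rotation for 10 min. Samples were light-activated for 10 min under a 30W fluorescent lamp 4 cm above. 5×10^5 treated parasites in 0.1 mL were injected ip into Swiss mice, five per group. Survival was scored daily for 30 days and reported as mean days ±SD, with untreated controls.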

In test [2] the test system is Trypanosoma brucei. As to the kind of experiment: Trypanocidal activity against Trypanosoma brucei, exposure of parasites to compound prior to injection into mice at 10 e-6 M concentration in dark conditions. A digest of the protocol: (§2)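 T. brucei EATRO 110 was separated from blood on DEAE-cellulose and washed in Tris-saline-glucose (TSG). Parasites at 5×10^6/mL in TSG were gently rotated 10 min with drug at the final concentration, kept dark under a red safelight until injection. Swiss mice, five per group, received 5×10^5 parasites ip in 0.1 mL. Read-out was mean days survival ±SD over 30 days, against untreated-parasite controls.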

Test [3] has as its system Trypanosoma brucei. As to the kind of experiment: Trypanocidal activity against Trypanosoma brucei, exposure of parasites to compound prior to injection into mice at 10 e-5 M concentration in dark conditions. A digest of the protocol:
as §2

For test [4], the system named is Trypanosoma brucei. As to the kind of experiment: Compound is evaluated for trypanocidal activity against Trypanosoma brucei, by exposing the parasites directly to compound prior to injection to mice at 10 e-6 M concentration (pre) in presence of light. The method, boiled down:
(§3)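 Compound was irradiated 1 h before contact with T. brucei EATRO 110 (5×10^6/mL in TSG, final drug concentration). After 10 min gentle rotation, the mixture was irradiated again for 10 min under a 30W fluorescent lamp at 4 cm. 5×10^5 parasites in 0.1 mL were given ip to five Swiss mice per group. Read-out was mean days survival ±SD over 30 days, with untreated controls.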

Test [5] has as its system Trypanosoma brucei. The test is described as follows: Trypanocidal activity against Trypanosoma brucei, exposure of parasites to compound prior to injection into mice at 10 e-5 M concentration in presence of light. On the set-up: unit: days. A digest of the protocol:
as §1

Test [6] deals with Trypanosoma brucei. As to the kind of experiment: Trypanocidal activity against Trypanosoma brucei, exposure of parasites to compound prior to injection into mice at 10 e-4 M concentration in dark conditions. The method, boiled down:
as §2

For test [7], the system named is Trypanosoma brucei. As to the kind of experiment: Compound is evaluated for trypanocidal activity against Trypanosoma brucei, by exposing the parasites directly to compound prior to injection to mice at 10 e-7 M concentration in presence of light. On the set-up: unit: days. A digest of the protocol: as §1
Test [8] concerns Trypanosoma brucei. As to the kind of experiment: Trypanocidal activity against Trypanosoma brucei, exposur of parasites to compound prior to injection into mice at 10 e-6 M concentration in presence of light. On the set-up: unit: days. The method, boiled down: as §1
Test [9] has as its system Trypanosoma brucei. As to the kind of experiment: Compound is evaluated for trypanocidal activity against Trypanosoma brucei, by exposing the parasites directly to compound prior to injection to mice at 10 e-7 M concentration in dark conditions. More on the design: unit: days. A digest of the protocol:
as §2

The test system of test [10] is Trypanosoma brucei. The test is described as follows: Compound is evaluated for trypanocidal activity against Trypanosoma brucei, by exposing the parasites directly to compound prior to injection to mice at 10 e-6 M concentration (pre) in dark conditions. A digest of the protocol:
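Drug was preirradiated 1 h with visible light, then added at the final concentration to T. brucei EATRO 110 (5×10^6/mL in TSG) and rotated 10 min. The parasites were then kept dark with a red safelight. Swiss mice, five per group, were injected ip with 0.1 mL holding 5×10^5 parasites. Mean days survival ±SD was scored over 30 days against untreated-parasite controls.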

In test [11] the test system is Trypanosoma brucei. The test is described as follows: Compound is evaluated for trypanocidal activity against Trypanosoma brucei, by exposing the parasites directly to compound prior to injection to mice at 10 e-5 M concentration (pre) in presence of light. A digest of the protocol:
as §3

The structures appear in SMILES notation.

Turning to `Nc1ccc2c(N)c3ccccc3nc2c1`, the Activity in the test on Trypanosoma brucei [1] is listed as 30; in the test on Trypanosoma brucei [2] it was 5; with Trypanosoma brucei [3] it was 8.1; in the test with Trypanosoma brucei [5], 30; with Trypanosoma brucei [7], 15; in the test on Trypanosoma brucei [8], 17.4. The molecule further had an Activity with Trypanosoma brucei [9] of 5.2. In addition, in the test on Trypanosoma brucei [4], the “Mean survival of mice (days)” value was determined as 27.8. Also, the “Mean survival time of infected mice (days)” value (from here on “Mean survival time”) with Trypanosoma brucei [6] worked out at 30.
For `C[n+]1c2cc(N)ccc2cc2ccc(N=[N+]=[N-])cc21.[Cl-]`, the Activity with Trypanosoma brucei [1] worked out at 30; in the test with Trypanosoma brucei [10], 6.3; in the test with Trypanosoma brucei [2] it was 6.9; with Trypanosoma brucei [3], 18.2; in the test on Trypanosoma brucei [5] it was 30; with Trypanosoma brucei [7], 30. The Activity in the test on Trypanosoma brucei [8] was 30; with Trypanosoma brucei [9], 6.4. Further, the “Mean survival of mice (days)” value in the test with Trypanosoma brucei [4] is given as 5.5. Besides, in the test on Trypanosoma brucei [6], the “Mean survival time” value is listed as 30.
For the molecule `[N-]=[N+]=Nc1ccc2nc3ccccc3c(N)c2c1`, the Activity in the test with Trypanosoma brucei [1] turned out to be 30; in the test on Trypanosoma brucei [2] it was 4.8; in the test with Trypanosoma brucei [3], 5.4; in the test on Trypanosoma brucei [5], 30; in the test with Trypanosoma brucei [7], 6; with Trypanosoma brucei [8] it was 11.6. The molecule further showed an Activity with Trypanosoma brucei [9] of 4.6. The “Mean survival of mice (days)” value in the test with Trypanosoma brucei [4] is on record as 4.6. In addition, the “Mean survival time” value in the test with Trypanosoma brucei [6] is 9.8.
Consider `[N-]=[N+]=Nc1ccc2cc3ccc(N=[N+]=[N-])cc3nc2c1`, for which the Activity in the test with Trypanosoma brucei [1] is given as 5.5. The “Mean survival time” value in the test on Trypanosoma brucei [6] is on record as 6.
On to `C[n+]1c2cc(N=[N+]=[N-])ccc2cc2ccc(N=[N+]=[N-])cc21.[Cl-]`, for which the Activity turned out to be 30 with Trypanosoma brucei [1]; 5.8 in the test on Trypanosoma brucei [2]; 6 in the test on Trypanosoma brucei [3]; 26.6 with Trypanosoma brucei [5]; 5.6 in the test with Trypanosoma brucei [7]; 8.2 in the test on Trypanosoma brucei [8]. In addition, the Activity in the test with Trypanosoma brucei [9] was found to be 5.4. Besides, in the test on Trypanosoma brucei [4], the “Mean survival of mice (days)” value amounted to 5.4. Moreover, in the test with Trypanosoma brucei [6], the “Mean survival time” value is listed as 30.
Turning to `C[n+]1c2ccccc2cc2cc(N=[N+]=[N-])ccc21.[Cl-]`, the Activity with Trypanosoma brucei [1] is listed as 30; in the test with Trypanosoma brucei [2], 4.4; in the test on Trypanosoma brucei [3], 14.5; in the test on Trypanosoma brucei [5], 13.9; in the test with Trypanosoma brucei [7], 4.2; in the test with Trypanosoma brucei [8], 5.5. Also, the Activity with Trypanosoma brucei [9] is reported as 4.8. The “Mean survival of mice (days)” value with Trypanosoma brucei [4] is recorded as 4.8. For the same molecule, in the test with Trypanosoma brucei [6], the “Mean survival time” value is on record as 30.
`[N-]=[N+]=Nc1ccc2c(N)c3ccccc3nc2c1`: the Activity was determined as 26.8 in the test on Trypanosoma brucei [1]; 5.8 with Trypanosoma brucei [2]; 6.3 in the test with Trypanosoma brucei [3]; 5.2 in the test with Trypanosoma brucei [11]; 14.2 in the test with Trypanosoma brucei [5]; 7.6 in the test with Trypanosoma brucei [8]. Further, the “Mean survival time” value in the test on Trypanosoma brucei [6] was 25.3.
With `C[n+]1c2ccccc2c(N)c2ccccc21.[Cl-]`, the Activity was found to be 30 with Trypanosoma brucei [1]; 4.2 with Trypanosoma brucei [2]; 5.4 in the test with Trypanosoma brucei [3]; 21 in the test with Trypanosoma brucei [5]; 5.8 with Trypanosoma brucei [8]. The “Mean survival of mice (days)” value in the test with Trypanosoma brucei [4] is given as 6.2. The “Mean survival time” value in the test with Trypanosoma brucei [6] is reported as 30.
As for `C[n+]1c2ccccc2c(N=[N+]=[N-])c2ccccc21.[Cl-]`, the Activity worked out at 30 in the test with Trypanosoma brucei [1]; 5 in the test with Trypanosoma brucei [2]; 3.6 in the test with Trypanosoma brucei [3]; 20 in the test on Trypanosoma brucei [5]; 6.2 in the test on Trypanosoma brucei [7]; 6.8 with Trypanosoma brucei [8]. Further, the Activity in the test on Trypanosoma brucei [9] is listed as 5.2. In the test on Trypanosoma brucei [4], the “Mean survival of mice (days)” value was 8.6. Further, the “Mean survival time” value in the test on Trypanosoma brucei [6] was found to be 30.
Take `C[n+]1c2ccccc2cc2cc(N)ccc21.[Cl-]`: the Activity is given as 30 in the test on Trypanosoma brucei [1]; 3.6 with Trypanosoma brucei [2]; 5.8 in the test on Trypanosoma brucei [3]; 6.8 in the test with Trypanosoma brucei [5]; 6 with Trypanosoma brucei [8]. Also, the “Mean survival time” value with Trypanosoma brucei [6] was found to be 30.
For the molecule `[N-]=[N+]=Nc1ccc(Nc2c3ccccc3nc3ccccc23)cc1`, the Activity in the test with Trypanosoma brucei [1] was determined as 30; with Trypanosoma brucei [2], 4.4; in the test on Trypanosoma brucei [3], 4; with Trypanosoma brucei [5] it was 30; in the test with Trypanosoma brucei [8], 5.8. Besides, the “Mean survival time” value in the test on Trypanosoma brucei [6] worked out at 4.8.
With `C[n+]1c2ccccc2cc2c(N)cccc21.[Cl-]`, the Activity came to 30 in the test with Trypanosoma brucei [1]; 4 in the test on Trypanosoma brucei [2]; 4.6 in the test on Trypanosoma brucei [3]; 6.4 with Trypanosoma brucei [5]; 4.2 with Trypanosoma brucei [8]. For the same molecule, the “Mean survival time” value in the test on Trypanosoma brucei [6] came to 30.
In the case of `Nc1c2ccccc2nc2cccc([N+](=O)[O-])c12`, the Activity was 30 with Trypanosoma brucei [1]; 4.4 in the test on Trypanosoma brucei [2]; 25.4 in the test on Trypanosoma brucei [3]; 30 with Trypanosoma brucei [5]; 5.8 in the test on Trypanosoma brucei [8]. For the same molecule, the “Mean survival time” value in the test with Trypanosoma brucei [6] is given as 30.
On to `Nc1ccc(Nc2c3ccccc3nc3ccccc23)cc1`, for which the Activity worked out at 30 in the test on Trypanosoma brucei [1]; 5.4 with Trypanosoma brucei [2]; 5 in the test on Trypanosoma brucei [3]; 6.4 in the test on Trypanosoma brucei [5]; 4.4 in the test with Trypanosoma brucei [8]. Further, in the test with Trypanosoma brucei [6], the “Mean survival time” value was 30.
For `CC[n+]1c(-c2ccccc2)c2cc(N=[N+]=[N-])ccc2c2ccc(N)cc21.[Cl-]`, the Activity in the test on Trypanosoma brucei [2] is on record as 4.6; in the test on Trypanosoma brucei [7], 27.4; in the test on Trypanosoma brucei [8], 30; with Trypanosoma brucei [9], 4.
Turning to `[N-]=[N+]=Nc1c2ccccc2nc2cccc([N+](=O)[O-])c12`, the Activity is recorded as 30 with Trypanosoma brucei [1]; 4.2 in the test with Trypanosoma brucei [2]; 10 in the test with Trypanosoma brucei [3]; 30 with Trypanosoma brucei [5]; 5 with Trypanosoma brucei [7]; 6 with Trypanosoma brucei [8]. Further, in the test with Trypanosoma brucei [9], the Activity came out at 5.4. For the same molecule, in the test on Trypanosoma brucei [4], the “Mean survival of mice (days)” value turned out to be 4. In addition, the “Mean survival time” value in the test with Trypanosoma brucei [6] stood at 30.
As for `C[n+]1c2ccccc2cc2c(N=[N+]=[N-])cccc21.[Cl-]`, the Activity with Trypanosoma brucei [1] is 4.8; with Trypanosoma brucei [3] it was 6.4; with Trypanosoma brucei [5], 4.8. In addition, the “Mean survival time” value with Trypanosoma brucei [6] is reported as 4.4.
For the molecule `[N-]=[N+]=Nc1c2ccccc2nc2ccccc12`, the Activity in the test on Trypanosoma brucei [1] was 30; with Trypanosoma brucei [2], 5; in the test on Trypanosoma brucei [3], 30; in the test on Trypanosoma brucei [5], 30; with Trypanosoma brucei [7], 4; in the test with Trypanosoma brucei [8], 30. Moreover, the Activity in the test with Trypanosoma brucei [9] was found to be 4.6. In addition, in the test with Trypanosoma brucei [4], the “Mean survival of mice (days)” value is on record as 4.2. In addition, in the test with Trypanosoma brucei [6], the “Mean survival time” value was found to be 30.
Take `C[n+]1c2cc(N)ccc2cc2ccc(N)cc21.[Cl-]` [EUFLAVINE]: the Activity turned out to be 7.8 in the test on Trypanosoma brucei [10]; 6.9 in the test on Trypanosoma brucei [2]; 30 in the test with Trypanosoma brucei [3]; 30 with Trypanosoma brucei [5]; 17.8 in the test on Trypanosoma brucei [7]; 30 in the test with Trypanosoma brucei [8]. Besides, in the test on Trypanosoma brucei [9], the Activity worked out at 6.3. The “Mean survival of mice (days)” value in the test on Trypanosoma brucei [4] was 30. Also, in the test with Trypanosoma brucei [6], the “Mean survival time” value is recorded as 30.
As for `CN(C)CCCNc1c2ccccc2nc2cccc([N+](=O)[O-])c12` [NITRACRINE], the Activity in the test on Trypanosoma brucei [1] worked out at 30; in the test on Trypanosoma brucei [2] it was 5.7; in the test on Trypanosoma brucei [3], 5.7; in the test with Trypanosoma brucei [5], 30; in the test with Trypanosoma brucei [7], 6.6; with Trypanosoma brucei [8], 22.9. In addition, in the test with Trypanosoma brucei [9], the Activity stood at 6. For the same molecule, the “Mean survival of mice (days)” value in the test with Trypanosoma brucei [4] stood at 10.4. Further, the “Mean survival time” value with Trypanosoma brucei [6] turned out to be 30.
